ChEMBL document CHEMBL4011598, “Sulfonamides as Selective NaV1.7 Inhibitors: Optimizing Potency and Pharmacokinetics While Mitigating Metabolic Liabilities” (J Med Chem, 2017)

Experiments:
[1] = biological target: Sodium channel protein type 8 subunit alpha (Homo sapiens, UniProt Q9UQD0); assay: Inhibition of human Nav1.6 expressed in HEK293 cells assessed as reduction in peak inward current by ionworks quattro electrophysiology assay; format: cell-based
Canis familiaris = assay: Unbound clearance in dog at 0.25 mg/kg, iv; format: ADME, organism-based, Canis lupus familiaris; settings: in vivo
In short: (§1)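 Male dogs received a single 0.25 mg/kg iv dose in DMSO. Unbound clearance (CLu) is total clearance divided by fu, the unbound fraction in plasma.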

[2] = Total clearance in dog at 0.25 mg/kg, iv; format: ADME, organism-based, Canis lupus familiaris; settings: in vivo; in short: as §1
[3] = Volume of distribution at steady state in rat at 0.5 mg/kg, iv; format: ADME, organism-based; settings: in vivo, read-out: Vdss
In short: (§2)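 Male rats given a single 0.5 mg/kg iv dose in DMSO. Unbound clearance (CLu) is total clearance divided by fu, the unbound fraction in plasma.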

[4] = Half life in rat at 0.5 mg/kg, iv; format: ADME, organism-based; settings: in vivo; in short: as §2
[5] = Tmax in rat at 10 mg/kg, po; format: ADME, organism-based; settings: in vivo
Cytochrome P450 2C9 = Cytochrome P450 2C9 (Homo sapiens, UniProt P11712); assay: Inhibition of CYP2C9 (unknown origin); format: ADME
Sequence of Cytochrome P450 2C9 (P11712 whole entry): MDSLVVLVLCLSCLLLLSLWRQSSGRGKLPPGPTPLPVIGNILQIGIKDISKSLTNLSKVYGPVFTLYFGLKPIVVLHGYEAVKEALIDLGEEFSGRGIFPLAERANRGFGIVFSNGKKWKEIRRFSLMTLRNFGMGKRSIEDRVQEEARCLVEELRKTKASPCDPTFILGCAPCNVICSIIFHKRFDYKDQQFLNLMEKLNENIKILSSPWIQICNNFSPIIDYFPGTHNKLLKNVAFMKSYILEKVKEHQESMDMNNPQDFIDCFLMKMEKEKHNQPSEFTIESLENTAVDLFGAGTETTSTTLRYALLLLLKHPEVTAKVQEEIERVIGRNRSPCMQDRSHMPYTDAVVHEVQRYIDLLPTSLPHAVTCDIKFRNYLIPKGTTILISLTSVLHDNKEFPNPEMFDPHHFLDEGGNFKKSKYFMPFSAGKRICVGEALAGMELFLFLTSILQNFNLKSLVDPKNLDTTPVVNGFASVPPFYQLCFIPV

[6] = biological target: Sodium channel protein type 9 subunit alpha (Mus musculus, UniProt Q62205); assay: Inhibition of mouse Nav1.7 expressed in HEK293 cells incubated for 3 to 5 mins at -125 mV holding potential by electrophysiology assay; format: cell-based
Sequence of Sodium channel protein type 9 subunit alpha (Mus musculus, UniProt Q62205) (Q62205 whole entry): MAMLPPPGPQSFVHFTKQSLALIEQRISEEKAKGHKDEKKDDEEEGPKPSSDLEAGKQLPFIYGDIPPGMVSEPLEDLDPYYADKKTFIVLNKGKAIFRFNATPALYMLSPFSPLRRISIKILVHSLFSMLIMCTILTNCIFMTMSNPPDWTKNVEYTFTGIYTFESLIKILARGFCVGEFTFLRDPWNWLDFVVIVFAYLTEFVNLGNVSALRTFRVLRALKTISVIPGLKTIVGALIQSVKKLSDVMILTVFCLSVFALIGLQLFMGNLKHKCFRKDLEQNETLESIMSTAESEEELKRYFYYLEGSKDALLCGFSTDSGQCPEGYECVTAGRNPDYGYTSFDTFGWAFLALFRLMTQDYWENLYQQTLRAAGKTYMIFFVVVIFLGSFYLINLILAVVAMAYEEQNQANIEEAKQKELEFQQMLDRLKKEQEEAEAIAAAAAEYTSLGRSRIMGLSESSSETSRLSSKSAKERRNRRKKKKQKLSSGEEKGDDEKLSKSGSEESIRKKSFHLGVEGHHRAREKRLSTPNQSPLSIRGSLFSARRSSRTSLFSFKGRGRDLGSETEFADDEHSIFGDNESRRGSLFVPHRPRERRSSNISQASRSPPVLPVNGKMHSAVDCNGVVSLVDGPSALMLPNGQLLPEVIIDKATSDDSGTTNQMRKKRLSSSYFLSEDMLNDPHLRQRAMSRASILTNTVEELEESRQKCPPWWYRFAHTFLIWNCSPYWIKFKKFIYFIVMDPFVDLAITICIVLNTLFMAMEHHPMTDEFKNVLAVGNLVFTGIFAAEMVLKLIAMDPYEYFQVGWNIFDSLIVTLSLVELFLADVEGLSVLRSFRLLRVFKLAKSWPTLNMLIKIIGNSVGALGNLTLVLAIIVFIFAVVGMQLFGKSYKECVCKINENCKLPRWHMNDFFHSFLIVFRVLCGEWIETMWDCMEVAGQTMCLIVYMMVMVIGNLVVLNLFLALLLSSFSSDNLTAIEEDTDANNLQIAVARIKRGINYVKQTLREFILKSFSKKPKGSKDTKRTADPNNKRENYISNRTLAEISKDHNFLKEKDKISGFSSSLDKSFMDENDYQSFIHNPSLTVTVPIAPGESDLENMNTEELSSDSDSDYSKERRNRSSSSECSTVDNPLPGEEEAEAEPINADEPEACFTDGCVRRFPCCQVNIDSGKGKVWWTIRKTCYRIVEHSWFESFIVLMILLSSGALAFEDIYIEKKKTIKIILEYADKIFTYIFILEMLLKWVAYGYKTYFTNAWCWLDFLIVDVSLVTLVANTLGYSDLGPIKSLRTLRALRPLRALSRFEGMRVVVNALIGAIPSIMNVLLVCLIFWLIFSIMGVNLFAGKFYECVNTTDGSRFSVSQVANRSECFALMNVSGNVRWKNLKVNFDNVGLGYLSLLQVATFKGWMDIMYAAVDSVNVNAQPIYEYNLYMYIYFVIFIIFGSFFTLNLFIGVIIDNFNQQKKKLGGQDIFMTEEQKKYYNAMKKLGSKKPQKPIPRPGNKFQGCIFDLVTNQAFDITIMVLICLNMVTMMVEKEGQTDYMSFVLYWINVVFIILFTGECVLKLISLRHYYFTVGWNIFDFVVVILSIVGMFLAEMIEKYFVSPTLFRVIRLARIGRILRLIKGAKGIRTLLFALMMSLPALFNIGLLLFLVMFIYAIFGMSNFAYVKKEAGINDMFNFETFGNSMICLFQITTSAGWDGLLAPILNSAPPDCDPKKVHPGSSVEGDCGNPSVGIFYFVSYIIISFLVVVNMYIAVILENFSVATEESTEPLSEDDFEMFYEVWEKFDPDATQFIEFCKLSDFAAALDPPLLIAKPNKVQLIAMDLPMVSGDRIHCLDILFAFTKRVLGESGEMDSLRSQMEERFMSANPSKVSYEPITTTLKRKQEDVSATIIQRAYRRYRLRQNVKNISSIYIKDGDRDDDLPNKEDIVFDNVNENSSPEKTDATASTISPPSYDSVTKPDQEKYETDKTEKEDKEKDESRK

[7] = biological target: Sodium channel protein type 9 subunit alpha (Rattus norvegicus, UniProt O08562); assay: Inhibition of rat Nav1.7 expressed in HEK293T cells incubated for 3 to 5 mins at -125 mV holding potential by electrophysiology assay; format: cell-based
[8] = biological target: Sodium channel protein type 9 subunit alpha (Homo sapiens, UniProt Q15858); assay: Inhibition of human Nav1.7 at resting/closed state expressed in HEK293 cells at -140 mV holding potential by manual whole cell patch clamp electrophysiology assay; format: cell-based
Sequence of Sodium channel protein type 9 subunit alpha (Homo sapiens, UniProt Q15858) (Q15858 whole entry): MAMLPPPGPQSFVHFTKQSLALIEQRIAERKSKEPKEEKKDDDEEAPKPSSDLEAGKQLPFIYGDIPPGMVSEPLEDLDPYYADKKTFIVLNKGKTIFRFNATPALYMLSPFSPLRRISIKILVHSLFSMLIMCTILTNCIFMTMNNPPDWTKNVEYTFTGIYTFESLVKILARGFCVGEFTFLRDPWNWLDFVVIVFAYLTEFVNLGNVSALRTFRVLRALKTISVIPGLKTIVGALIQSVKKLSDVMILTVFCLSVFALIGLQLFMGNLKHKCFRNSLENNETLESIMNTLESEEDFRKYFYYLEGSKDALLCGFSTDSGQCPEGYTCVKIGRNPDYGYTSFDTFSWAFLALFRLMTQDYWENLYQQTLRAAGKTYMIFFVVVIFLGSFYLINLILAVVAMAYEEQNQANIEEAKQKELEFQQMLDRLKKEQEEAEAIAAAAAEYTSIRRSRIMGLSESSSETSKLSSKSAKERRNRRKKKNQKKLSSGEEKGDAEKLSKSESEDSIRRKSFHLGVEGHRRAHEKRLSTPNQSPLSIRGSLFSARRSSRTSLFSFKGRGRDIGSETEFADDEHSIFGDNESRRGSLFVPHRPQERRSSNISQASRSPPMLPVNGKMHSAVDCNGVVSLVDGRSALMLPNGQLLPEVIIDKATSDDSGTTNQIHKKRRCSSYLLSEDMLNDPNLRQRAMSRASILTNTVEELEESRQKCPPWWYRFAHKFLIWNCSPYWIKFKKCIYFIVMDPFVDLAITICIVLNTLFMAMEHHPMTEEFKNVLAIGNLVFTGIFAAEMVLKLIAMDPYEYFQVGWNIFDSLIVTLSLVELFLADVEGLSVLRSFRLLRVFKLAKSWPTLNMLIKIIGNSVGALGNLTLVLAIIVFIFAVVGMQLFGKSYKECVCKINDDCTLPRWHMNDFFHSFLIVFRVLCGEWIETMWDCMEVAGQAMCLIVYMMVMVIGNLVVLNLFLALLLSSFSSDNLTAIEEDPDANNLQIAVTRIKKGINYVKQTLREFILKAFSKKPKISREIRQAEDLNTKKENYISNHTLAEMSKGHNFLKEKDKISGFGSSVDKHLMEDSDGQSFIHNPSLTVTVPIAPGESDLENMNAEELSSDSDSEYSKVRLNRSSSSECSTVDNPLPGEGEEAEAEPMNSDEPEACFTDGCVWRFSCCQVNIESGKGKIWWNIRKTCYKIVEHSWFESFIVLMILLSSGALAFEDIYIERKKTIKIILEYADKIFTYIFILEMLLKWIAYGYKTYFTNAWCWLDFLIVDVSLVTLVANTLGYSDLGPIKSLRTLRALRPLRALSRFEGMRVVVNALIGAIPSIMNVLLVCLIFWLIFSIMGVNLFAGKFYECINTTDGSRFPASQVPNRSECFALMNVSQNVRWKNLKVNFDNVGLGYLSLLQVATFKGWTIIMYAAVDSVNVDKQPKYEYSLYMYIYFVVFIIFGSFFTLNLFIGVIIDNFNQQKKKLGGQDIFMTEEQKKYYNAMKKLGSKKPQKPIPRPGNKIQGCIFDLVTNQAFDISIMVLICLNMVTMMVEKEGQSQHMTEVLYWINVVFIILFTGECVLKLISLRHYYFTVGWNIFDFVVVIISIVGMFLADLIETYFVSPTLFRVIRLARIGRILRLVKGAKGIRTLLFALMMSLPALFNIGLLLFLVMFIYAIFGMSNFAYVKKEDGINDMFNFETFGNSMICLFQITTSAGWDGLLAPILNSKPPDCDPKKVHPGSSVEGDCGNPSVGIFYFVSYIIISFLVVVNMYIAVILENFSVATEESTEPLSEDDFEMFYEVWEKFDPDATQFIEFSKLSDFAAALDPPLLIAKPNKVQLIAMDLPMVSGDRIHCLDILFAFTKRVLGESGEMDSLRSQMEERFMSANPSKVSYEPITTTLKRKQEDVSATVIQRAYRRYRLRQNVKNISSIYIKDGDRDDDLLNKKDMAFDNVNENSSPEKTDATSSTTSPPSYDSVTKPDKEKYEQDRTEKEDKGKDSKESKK

[9] = Ratio of unbound plasma concentration in C57Bl/6 mouse at 300 mg/kg, po to IC50 for human Nav1.7 at -125 mV holding potential
Cytochrome P450 3A4 = Cytochrome P450 3A4 (Homo sapiens, UniProt P08684); assay: Induction of CYP3A4 in human hepatocytes at 10 uM relative to rifampicin
Sequence of Cytochrome P450 3A4 (P08684 whole entry): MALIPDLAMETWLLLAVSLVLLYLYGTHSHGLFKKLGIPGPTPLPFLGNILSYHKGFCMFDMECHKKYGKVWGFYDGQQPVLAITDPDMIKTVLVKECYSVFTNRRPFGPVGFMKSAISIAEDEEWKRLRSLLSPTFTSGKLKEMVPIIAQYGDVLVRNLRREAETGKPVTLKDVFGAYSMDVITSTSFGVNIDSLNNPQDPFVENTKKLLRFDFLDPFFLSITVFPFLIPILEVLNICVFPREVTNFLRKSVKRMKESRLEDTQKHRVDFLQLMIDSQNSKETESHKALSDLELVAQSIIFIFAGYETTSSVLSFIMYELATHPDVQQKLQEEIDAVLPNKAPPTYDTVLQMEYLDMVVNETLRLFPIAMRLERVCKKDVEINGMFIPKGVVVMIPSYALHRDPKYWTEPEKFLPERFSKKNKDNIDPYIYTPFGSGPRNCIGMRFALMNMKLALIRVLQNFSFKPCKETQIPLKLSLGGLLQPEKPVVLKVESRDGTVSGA

- IC50 [1]: 16 µM
- CL free (Canis familiaris): 3.6 L/h/kg
- clearance [2]: 0.383 mL/min/kg
- Vd [3]: 2.1 L/kg
- half-life [4]: 372 min
- Tmax [5]: 6 h
- IC50 (Cytochrome P450 2C9): 430 nM
- IC50 [6]: 36 nM
- IC50 [7]: 4 µM
- IC50 [8]: 4 µM
- Activity (Cytochrome P450 3A4): 7%
Structure (SMILES): COc1cc(-c2cccc(C(F)(F)F)c2)c(F)cc1-c1nccc2cc(S(=O)(=O)Nc3ccon3)ccc12
- Ratio [9]: 45
